Measured values reported in ChEMBL document CHEMBL1152445, “Modulation of multidrug resistance protein 1 (MRP1/ABCC1)-mediated multidrug resistance by bivalent apigenin homodimers and their derivatives” (J Med Chem, 2009).
The source made the active and inactive calls. No cut-off for these calls is given here.

Columns and labels:
[1] = biological target: ATP-binding cassette sub-family C member 2 (Homo sapiens, UniProt Q92887); test: Inhibition of MRP2
Homo sapiens = organism: Homo sapiens; test: Increase in doxorubicin accumulation in doxorubicin-co-incubated human 2008/P cells at 3 uM after 120 mins by spectrofluorimetry; format: functional
Summary of the method: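 5 × 10^5 cells of the parental ovarian line incubated 120 min at 37 °C with 20 μM doxorubicin plus 3 μM modulator, 0.3% DMSO as vehicle control. Cells washed twice with cold PBS pH 7.4 and lysed in 0.75 M HCl/0.2% Triton X-100 in isopropanol, then 20 min at 37 °C. Supernatant fluorescence read at ex 460/em 610 nm. Duplicate, three repeats, mean ± SEM.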

[2] = Cytotoxicity against human 2008/MRP1 cells after 5 days by MTS assay; format: cell-based; conditions: 2008/MRP1, 120 h
[3] = Cytotoxicity against human 2008/MRP1 cells at 0.5 uM by MTS assay; format: cell-based; conditions: 2008/mrp1, 0.5 µM
[4] = Cytotoxicity against human 2008/P cells at 0.5 uM after 5 days by MTS assay; format: cell-based; conditions: 120 h
[5] = Cytotoxicity against human 2008/P cells after 5 days by MTS assay; format: cell-based; conditions: 120 h
Mus musculus = test: Potentiation of vincristine-efficacy in nude mouse model assessed as regression of tumor volume at 8 mg/kg in presence of 0.5 mg/kg vincristine; format: functional
[6] = biological target: T1, Multidrug resistance-associated protein 1 (Homo sapiens, UniProt P33527); test: Reversal of MRP1-mediated doxorubicin resistance in human 2008/MRP1 cells assessed as ratio of doxorubicin IC50 to doxorubicin IC50 in presence of compound at 0.5 uM; format: cell-based; conditions: 2008/mrp1, 0.5 µM
T1 sequence (P33527 whole entry): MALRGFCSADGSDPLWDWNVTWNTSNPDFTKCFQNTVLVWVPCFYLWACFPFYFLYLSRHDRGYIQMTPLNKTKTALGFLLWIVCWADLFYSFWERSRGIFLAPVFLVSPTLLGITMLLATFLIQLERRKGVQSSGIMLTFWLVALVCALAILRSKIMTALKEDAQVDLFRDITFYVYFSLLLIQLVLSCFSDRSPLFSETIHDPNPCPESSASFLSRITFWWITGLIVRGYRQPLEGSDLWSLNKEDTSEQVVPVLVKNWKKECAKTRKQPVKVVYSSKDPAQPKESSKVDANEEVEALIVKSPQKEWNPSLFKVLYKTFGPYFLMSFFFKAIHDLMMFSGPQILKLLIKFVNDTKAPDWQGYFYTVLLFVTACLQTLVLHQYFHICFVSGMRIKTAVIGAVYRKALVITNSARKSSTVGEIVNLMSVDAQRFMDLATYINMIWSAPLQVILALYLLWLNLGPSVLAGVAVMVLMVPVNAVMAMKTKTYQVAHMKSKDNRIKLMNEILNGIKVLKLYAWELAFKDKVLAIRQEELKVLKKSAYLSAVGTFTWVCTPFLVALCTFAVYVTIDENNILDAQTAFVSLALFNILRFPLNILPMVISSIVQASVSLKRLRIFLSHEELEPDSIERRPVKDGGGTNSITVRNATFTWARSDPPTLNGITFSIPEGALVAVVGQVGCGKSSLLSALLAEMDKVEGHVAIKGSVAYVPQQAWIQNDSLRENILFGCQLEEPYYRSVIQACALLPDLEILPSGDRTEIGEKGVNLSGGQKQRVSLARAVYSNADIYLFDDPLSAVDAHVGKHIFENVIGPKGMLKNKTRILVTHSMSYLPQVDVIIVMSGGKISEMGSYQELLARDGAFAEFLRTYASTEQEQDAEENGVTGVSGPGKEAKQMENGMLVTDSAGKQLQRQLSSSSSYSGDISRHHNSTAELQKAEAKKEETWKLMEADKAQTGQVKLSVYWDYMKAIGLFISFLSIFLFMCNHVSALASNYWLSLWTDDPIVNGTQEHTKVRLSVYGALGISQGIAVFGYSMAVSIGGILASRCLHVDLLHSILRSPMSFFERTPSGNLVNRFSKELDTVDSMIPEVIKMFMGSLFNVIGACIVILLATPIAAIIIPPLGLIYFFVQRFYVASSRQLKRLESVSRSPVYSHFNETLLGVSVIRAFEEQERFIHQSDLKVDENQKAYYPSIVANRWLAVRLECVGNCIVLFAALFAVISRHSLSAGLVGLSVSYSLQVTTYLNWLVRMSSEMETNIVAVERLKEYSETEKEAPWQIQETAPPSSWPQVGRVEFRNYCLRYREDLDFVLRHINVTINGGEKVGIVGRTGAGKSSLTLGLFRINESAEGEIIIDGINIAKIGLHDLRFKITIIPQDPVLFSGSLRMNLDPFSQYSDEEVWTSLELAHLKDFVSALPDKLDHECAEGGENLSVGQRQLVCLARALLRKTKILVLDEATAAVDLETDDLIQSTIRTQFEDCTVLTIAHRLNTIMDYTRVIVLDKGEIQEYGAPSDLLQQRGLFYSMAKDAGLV

[7] = biological target: T1, Multidrug resistance-associated protein 1; test: Reversal of MRP1-mediated doxorubicin resistance in doxorubicin co-incubated human 2008/MRP1 cells assessed as effect on doxorubicin accumulation at […] after 120 mins by spectrofluorimetry; format: cell-based; conditions: 2008/mrp1, 2 h
[8] = biological target: T1, Multidrug resistance-associated protein 1; test: Reversal of MRP1-mediated doxorubicin resistance in doxorubicin co-incubated human 2008/MRP1 cells assessed as increase in doxorubicin accumulation at 3 uM after 120 mins by spectrofluorimetry relative to control; format: cell-based; conditions: 2008/mrp1, 2 h
[9] = Anticancer activity against human 2008/MRP1 cells after 5 days by MTS assay; format: functional, cell-based; conditions: 2008/MRP1, 120 h
[10] = Anticancer activity against human 2008/P cells after 5 days by MTS assay; format: functional, cell-based; conditions: 120 h
[11] = Selectivity ratio of IC50 for human 2008/MRP1 cells to IC50 for human 2008/P cells; format: functional
Summary of the method: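 Ratio of doxorubicin or etoposide IC50 in the MRP1 transfectant to IC50 in the parental line. Both IC50 values come from the 5-day MTS proliferation assay without modulator.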

Sequence of ATP-binding cassette sub-family C member 2 (Q92887 whole entry): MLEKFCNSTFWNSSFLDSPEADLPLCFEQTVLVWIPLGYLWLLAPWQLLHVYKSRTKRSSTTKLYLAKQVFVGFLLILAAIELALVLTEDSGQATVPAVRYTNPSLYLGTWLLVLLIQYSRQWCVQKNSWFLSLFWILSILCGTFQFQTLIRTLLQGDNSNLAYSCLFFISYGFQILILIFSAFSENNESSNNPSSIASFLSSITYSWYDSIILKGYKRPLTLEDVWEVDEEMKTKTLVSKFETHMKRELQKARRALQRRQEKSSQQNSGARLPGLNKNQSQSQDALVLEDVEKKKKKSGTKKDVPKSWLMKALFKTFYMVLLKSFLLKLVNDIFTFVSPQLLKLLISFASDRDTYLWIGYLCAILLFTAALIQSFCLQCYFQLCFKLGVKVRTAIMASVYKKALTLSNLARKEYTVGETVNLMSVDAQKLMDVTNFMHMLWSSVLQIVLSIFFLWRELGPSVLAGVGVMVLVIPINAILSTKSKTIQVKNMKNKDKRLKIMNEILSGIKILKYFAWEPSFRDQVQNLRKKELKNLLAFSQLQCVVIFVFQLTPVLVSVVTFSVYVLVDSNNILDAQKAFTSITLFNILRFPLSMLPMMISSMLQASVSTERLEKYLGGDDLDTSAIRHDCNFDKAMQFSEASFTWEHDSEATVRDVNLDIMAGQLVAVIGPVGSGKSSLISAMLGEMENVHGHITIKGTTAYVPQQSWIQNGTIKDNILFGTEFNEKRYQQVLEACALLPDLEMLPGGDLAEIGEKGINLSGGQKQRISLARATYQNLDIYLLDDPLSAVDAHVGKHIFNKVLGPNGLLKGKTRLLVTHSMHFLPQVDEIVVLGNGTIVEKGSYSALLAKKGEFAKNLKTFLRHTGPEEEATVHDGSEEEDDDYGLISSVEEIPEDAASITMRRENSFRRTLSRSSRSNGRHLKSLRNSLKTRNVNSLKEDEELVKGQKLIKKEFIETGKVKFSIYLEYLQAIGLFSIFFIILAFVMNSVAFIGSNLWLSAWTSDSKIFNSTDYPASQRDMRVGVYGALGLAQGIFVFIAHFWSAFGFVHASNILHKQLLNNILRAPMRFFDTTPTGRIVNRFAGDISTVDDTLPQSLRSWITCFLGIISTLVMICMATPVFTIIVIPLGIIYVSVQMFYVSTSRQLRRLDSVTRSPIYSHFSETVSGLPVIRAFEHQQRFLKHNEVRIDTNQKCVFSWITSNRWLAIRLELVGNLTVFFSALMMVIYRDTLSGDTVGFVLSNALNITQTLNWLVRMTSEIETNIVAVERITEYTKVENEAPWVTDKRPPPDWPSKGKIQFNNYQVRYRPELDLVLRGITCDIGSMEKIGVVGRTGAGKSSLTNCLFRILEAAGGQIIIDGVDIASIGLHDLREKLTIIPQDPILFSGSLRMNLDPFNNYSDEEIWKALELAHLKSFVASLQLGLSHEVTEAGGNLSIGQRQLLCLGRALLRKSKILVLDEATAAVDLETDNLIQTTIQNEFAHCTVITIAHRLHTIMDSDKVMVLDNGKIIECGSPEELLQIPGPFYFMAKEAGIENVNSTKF

SMILES	IC50 [2] [µM]	Activity [3]	Activity [4]	IC50 [5] [µM]	also measured
O=c1c(O)c(-c2cc(O)c(O)c(O)c2)oc2cc(O)cc(O)c12 [MYRICETIN]					IC50 [1]: 22 µM
CN(C)C(=O)CCSC(SCCC(=O)O)c1cccc(/C=C/c2ccc3ccc(Cl)cc3n2)c1 (centres undefined)					Activity (Homo sapiens): inactive
COc1ccc(CCN(C)CCCC(C#N)(c2ccc(OC)c(OC)c2)C(C)C)cc1OC (centres undefined)					Activity (Homo sapiens): inactive
Cc1ccc2c(=O)cc(-c3ccc(OCCOCCOCCOCCOc4ccc(-c5cc(=O)c6ccc(C)cc6o5)cc4)cc3)oc2c1	> 100	Non-toxic	Non-toxic	> 100	
Cc1onc2c1c(=O)n([C@H]1CCC[C@@H](CNC(=O)c3ccccc3)C1)c1cccc(Cl)c21					Activity (Mus musculus): 63%
O=c1cc(-c2ccc(OCCOCCOCCOCCOCCOCCOCCOCCOCCOc3ccc(-c4cc(=O)c5ccccc5o4)cc3)cc2)oc2ccccc12		Non-toxic	Non-toxic		
O=c1cc(-c2ccc(OCCOCCOCCOCCOCCOCCOCCOc3ccc(-c4cc(=O)c5ccccc5o4)cc3)cc2)oc2ccccc12		Non-toxic	Non-toxic		
O=c1cc(-c2ccc(OCCOCCOCCOCCOCCOCCOCCOc3ccc(-c4cc(=O)c5c(O)cc(O)cc5o4)cc3)cc2)oc2cc(O)cc(O)c12					Activity [6]: 1.5
Cc1ccc2c(=O)cc(-c3ccc(OCCOCCOCCOCCOCCOCCOc4ccc(-c5cc(=O)c6ccc(C)cc6o5)cc4)cc3)oc2c1	10.2	Non-toxic	Non-toxic	6.1	
CCc1ccc2oc(-c3ccc(OCCOCCOCCOCCOCCOc4ccc(-c5cc(=O)c6cc(CC)ccc6o5)cc4)cc3)cc(=O)c2c1	46.1	Non-toxic	Non-toxic	62.6	
O=c1cc(-c2ccc(OCCOCCOCCOCCOCCOCCOCCOCCOc3ccc(-c4cc(=O)c5ccccc5o4)cc3)cc2)oc2ccccc12		Non-toxic	Non-toxic		
CCCN(CCC)S(=O)(=O)c1ccc(C(=O)O)cc1 [PROBENECID]					Activity [7]: Not Active; Activity [8]: Not Active; Activity (Homo sapiens): inactive
Cc1c(-c2ccc(OCCOCCOCCOCCOCCOCCOc3ccc(-c4oc5ccccc5c(=O)c4C)cc3)cc2)oc2ccccc2c1=O		Non-toxic	Non-toxic		
Cc1ccc2oc(-c3ccc(OCCOCCOCCOCCOCCOCCOc4ccc(-c5cc(=O)c6cc(C)ccc6o5)cc4)cc3)cc(=O)c2c1	> 100	Non-toxic	Non-toxic	> 100	
O=c1cc(-c2ccc(OCCOCCOCCOCCOCCOc3ccc(-c4cc(=O)c5ccc(F)cc5o4)cc3)cc2)oc2cc(F)ccc12	8.9	Non-toxic	Non-toxic	17.5	
O=c1cc(-c2ccc(OCCOCCOCCOCCOCCOCCOCCOCCOCCOCCOCCOCCOCCOc3ccc(-c4cc(=O)c5ccccc5o4)cc3)cc2)oc2ccccc12		Non-toxic	Non-toxic		
CCc1ccc2oc(-c3ccc(OCCOCCOCCOCCOc4ccc(-c5cc(=O)c6cc(CC)ccc6o5)cc4)cc3)cc(=O)c2c1	69.5	Non-toxic	Non-toxic	77.7	
COc1cccc2c1C(=O)c1c(O)c3c(c(O)c1C2=O)C[C@@](O)(C(=O)CO)C[C@@H]3O[C@H]1C[C@H](N)[C@H](O)[C@H](C)O1 [DOXORUBICIN]					IC50 [9]: 0.577 µM; IC50 [10]: 0.063 µM; Ratio IC50 [11]: 9.2
Cc1ccc2c(=O)cc(-c3ccc(OCCOCCOCCOCCOCCOc4ccc(-c5cc(=O)c6ccc(C)cc6o5)cc4)cc3)oc2c1	53.3	Non-toxic	Non-toxic	60.6	
Cc1c(-c2ccc(OCCOCCOCCOCCOCCOc3ccc(-c4oc5ccccc5c(=O)c4C)cc3)cc2)oc2ccccc2c1=O		Non-toxic	Non-toxic		
Cc1ccc2oc(-c3ccc(OCCOCCOCCOCCOCCOc4ccc(-c5cc(=O)c6cc(C)ccc6o5)cc4)cc3)cc(=O)c2c1	> 100	Non-toxic	Non-toxic	> 100	Activity (Homo sapiens): Active
O=c1cc(-c2ccc(OCCOCCOCCOCCOCCOCCOc3ccc(-c4cc(=O)c5ccc(F)cc5o4)cc3)cc2)oc2cc(F)ccc12	5.2	Non-toxic	Non-toxic	4.4	
O=c1cc(-c2ccc(OCCOCCOCCOCCOc3ccc(-c4cc(=O)c5c(O)cc(O)cc5o4)cc3)cc2)oc2cc(O)cc(O)c12	> 100			> 100	
CCc1ccc2oc(-c3ccc(OCCOCCOCCOCCOCCOCCOc4ccc(-c5cc(=O)c6cc(CC)ccc6o5)cc4)cc3)cc(=O)c2c1	76.2	Non-toxic	Non-toxic	> 96	
O=c1cc(-c2ccc(OCCOCCOCCOCCOc3ccc(-c4cc(=O)c5ccccc5o4)cc3)cc2)oc2ccccc12	> 93			> 100	
O=c1cc(-c2ccc(OCCOCCOCCOCCOCCOCCOc3ccc(-c4cc(=O)c5ccccc5o4)cc3)cc2)oc2ccccc12	2.8	Non-toxic	Non-toxic	3.7	Activity [6]: 7.8
O=c1cc(-c2ccc(OCCOCCOCCOc3ccc(-c4cc(=O)c5c(O)cc(O)cc5o4)cc3)cc2)oc2cc(O)cc(O)c12	> 100			> 100	
Cc1ccc2oc(-c3ccc(OCCOCCOCCOCCOc4ccc(-c5cc(=O)c6cc(C)ccc6o5)cc4)cc3)cc(=O)c2c1	> 77	Non-toxic	Non-toxic	> 100	
